Results as given in ChEMBL document CHEMBL3817745, “Structure-Activity Relationship for the 4(3H)-Quinazolinone Antibacterials” (J Med Chem, 2016).
≈ marks a conversion by molar mass, not a printed value.

Assays:
Assay type in all cases: functional
Staphylococcus aureus = experiment: Antibacterial activity against methicillin-susceptible Staphylococcus aureus ATCC 29213 incubated for 16 to 20 hrs by microdilution method
Klebsiella pneumoniae = experiment: Antibacterial activity against Klebsiella pneumoniae ATCC 700603 incubated for 16 to 20 hrs by microdilution method
In short: (§1)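 CLSI broth microdilution. 2-fold serial dilutions were made in cation-adjusted Mueller–Hinton broth, with 5% lysed horse blood added for Streptococcus strains, in triplicate. Inoculum 5×10^5 CFU/mL. Plates incubated 36 °C for 16–20 h. MIC taken as the lowest concentration visibly inhibiting growth.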

Escherichia coli = experiment: Antibacterial activity against Escherichia coli ATCC 25922 incubated for 16 to 20 hrs by microdilution method; in short: as §1
Klebsiella aerogenes = experiment: Antibacterial activity against Enterobacter aerogenes ATCC 35029 incubated for 16 to 20 hrs by microdilution method; in short: as §1
Acinetobacter baumannii = experiment: Antibacterial activity against Acinetobacter baumannii ATCC 17961 incubated for 16 to 20 hrs by microdilution method; in short: as §1
Enterococcus faecium = experiment: Antibacterial activity against Enterococcus faecium NCTC 7171 incubated for 16 to 20 hrs by microdilution method; in short: as §1
Pseudomonas aeruginosa = experiment: Antibacterial activity against Pseudomonas aeruginosa […] incubated for 16 to 20 hrs by microdilution method; in short: as §1

Row | MIC (Klebsiella pneumoniae) [µg/mL] | MIC (Escherichia coli) [µg/mL] | MIC (Klebsiella aerogenes) [µg/mL] | MIC (Acinetobacter baumannii) [µg/mL] | MIC (Enterococcus faecium) [µg/mL] | MIC (Pseudomonas aeruginosa) [µg/mL] | Compound | MIC (Staphylococcus aureus) [µg/mL]
1 | ≥ 16 | ≥ 16 | ≥ 16 | ≥ 16 | ≥ 8 | ≥ 16 | O=C(O)c1cccc(-n2c(/C=C/c3ccc(F)c(Cl)c3)nc3ccccc3c2=O)c1 | 
2 | ≥ 16 | ≥ 16 | ≥ 16 | ≥ 16 | ≥ 8 | ≥ 16 | CC(=O)Oc1cccc(-n2c(/C=C/c3ccc([N+](=O)[O-])cc3)nc3ccccc3c2=O)c1 | 
3 | ≥ 16 | ≥ 16 | ≥ 16 | ≥ 16 | ≥ 8 | ≥ 16 | NC(=O)c1cccc(-n2c(/C=C/c3ccc(F)cc3)nc3ccccc3c2=O)c1 | 
4 | ≥ 16 | ≥ 16 | ≥ 16 | ≥ 16 | ≥ 8 | ≥ 16 | N#Cc1ccc(/C=C/c2nc3cc(C(=O)O)ccc3c(=O)n2-c2cccc(C(=O)O)c2)cc1 | 128 (≈ 293 µM)
5 | ≥ 16 | ≥ 16 | ≥ 16 | ≥ 16 | ≥ 8 | ≥ 16 | N#Cc1ccc(/C=C/c2nc3ccccc3c(=O)n2-c2cccc(CC(=O)O)c2)cc1 | 
6 | ≥ 16 | ≥ 16 | ≥ 16 | ≥ 16 | ≥ 8 | ≥ 16 | CS(=O)(=O)c1ccc(/C=C/c2nc3ccccc3c(=O)n2-c2cccc(C(=O)O)c2)cc1 | 
7 | ≥ 16 | ≥ 16 | ≥ 16 | ≥ 16 | ≥ 8 | ≥ 16 | CC(=O)OCCCn1c(/C=C/c2ccc(C#N)cc2)nc2ccccc2c1=O | 
8 | ≥ 16 | ≥ 16 | ≥ 16 | ≥ 16 | ≥ 8 | ≥ 16 | COC(=O)CCNC(=O)c1cccc(-n2c(/C=C/c3ccc(C#N)cc3)nc3ccccc3c2=O)c1 | 
9 | ≥ 16 | ≥ 16 | ≥ 16 | ≥ 16 | ≥ 8 | ≥ 16 | CS(=O)(=O)NCc1cccc(-n2c(/C=C/c3ccc(C#N)cc3)nc3ccccc3c2=O)c1 | 
10 | ≥ 16 | ≥ 16 | ≥ 16 | ≥ 16 | ≥ 8 | ≥ 16 | O=C(O)c1cccc(-n2c(/C=C/c3ccc(C#CCO)cc3)nc3ccccc3c2=O)c1 | 
11 | ≥ 16 | ≥ 16 | ≥ 16 | ≥ 16 | ≥ 8 | ≥ 16 | CC(C)Nc1cccc(-n2c(/C=C/c3ccc(C#N)cc3)nc3ccccc3c2=O)c1 | 
12 | ≥ 16 | ≥ 16 | ≥ 16 | ≥ 16 | ≥ 8 | ≥ 16 | CC(=O)Oc1ccc(-n2c(/C=C/c3ccc([N+](=O)[O-])cc3)nc3ccccc3c2=O)cc1 | 
13 | ≥ 16 | ≥ 16 | ≥ 16 | ≥ 16 | ≥ 8 | ≥ 16 | COC(=O)Nc1cccc(-n2c(/C=C/c3ccc(C#N)cc3)nc3ccccc3c2=O)c1 | 

Continued, molecule first:

Row | Compound | MIC (Klebsiella pneumoniae) [µg/mL] | MIC (Escherichia coli) [µg/mL] | MIC (Klebsiella aerogenes) [µg/mL] | MIC (Acinetobacter baumannii) [µg/mL] | MIC (Enterococcus faecium) [µg/mL] | MIC (Pseudomonas aeruginosa) [µg/mL] | MIC (Staphylococcus aureus) [µg/mL]
14 | C#Cc1ccc(/C=C/c2nc3ccccc3c(=O)n2-c2cccc(O)c2)cc1 | ≥ 16 | ≥ 16 | ≥ 16 | ≥ 16 | ≥ 8 | ≥ 16 | 0.003 (≈ 0.00823 µM)
15 | O=c1c2ccccc2nc(Cc2ccccc2)n1-c1cccc(O)c1 | ≥ 16 | ≥ 16 | ≥ 16 | ≥ 16 | ≥ 8 | ≥ 16 | 32 (≈ 97.5 µM)
16 | O=c1c2ccccc2nc(/C=C/c2ccc(Cl)cc2)n1-c1cccc(O)c1 | ≥ 16 | ≥ 16 | ≥ 16 | ≥ 16 | ≥ 8 | ≥ 16 | 0.125 (≈ 0.333 µM)
17 | O=c1c2ccccc2nc(/C=C/c2ccco2)n1-c1cccc(O)c1 | ≥ 16 | ≥ 16 | ≥ 16 | ≥ 16 | ≥ 8 | ≥ 16 | 128 (≈ 387 µM)
18 | CCc1ccc(/C=C/c2nc3ccccc3c(=O)n2-c2cccc(O)c2)cc1 | ≥ 16 | ≥ 16 | ≥ 16 | ≥ 16 | ≥ 8 | ≥ 16 | 0.5 (≈ 1.36 µM)
19 | COc1ccc(/C=C/c2nc3ccccc3c(=O)n2-c2cccc(O)c2)cc1 | ≥ 16 | ≥ 16 | ≥ 16 | ≥ 16 | ≥ 8 | ≥ 16 | 4 (≈ 10.8 µM)
20 | Cc1ccc(-c2nc3ccccc3c(=O)n2-c2cccc(O)c2)cc1 | ≥ 16 | ≥ 16 | ≥ 16 | ≥ 16 | ≥ 8 | ≥ 16 | 128 (≈ 390 µM)
21 | O=c1c2ccccc2nc(CCc2ccccc2)n1-c1cccc(O)c1 | ≥ 16 | ≥ 16 | ≥ 16 | ≥ 16 | ≥ 8 | ≥ 16 | 0.06 (≈ 0.175 µM)
22 | N#Cc1ccc(/C=C/c2nc3ccncc3c(=O)n2-c2cccc(C(=O)O)c2)cc1 | ≥ 16 | ≥ 16 | ≥ 16 | ≥ 16 | ≥ 8 | ≥ 16 | 
23 | NC(=O)c1cccc(-n2c(/C=C/c3ccc(Cl)cc3)nc3ccncc3c2=O)c1 | ≥ 16 | ≥ 16 | ≥ 16 | ≥ 16 | ≥ 8 | ≥ 16 | 
24 | O=c1c2ccccc2nc(/C=C/c2ccncc2)n1-c1cccc(O)c1 | ≥ 16 | ≥ 16 | ≥ 16 | ≥ 16 | ≥ 8 | ≥ 16 | 2 (≈ 5.86 µM)
25 | O=c1c2cnccc2nc(/C=C/c2ccc(F)cc2)n1-c1cccc(O)c1 | ≥ 16 | ≥ 16 | ≥ 16 | ≥ 16 | ≥ 8 | ≥ 16 | 
26 | N#Cc1ccc(/C=C/c2nc3cc([N+](=O)[O-])ccc3c(=O)n2-c2cccc(C(=O)O)c2)cc1 | ≥ 16 | ≥ 16 | ≥ 16 | ≥ 16 | ≥ 8 | ≥ 16 | 64 (≈ 146 µM)
27 | O=c1c2ccccc2nc(/C=C/c2ccccc2[N+](=O)[O-])n1-c1cccc(O)c1 | ≥ 16 | ≥ 16 | ≥ 16 | ≥ 16 | ≥ 8 | ≥ 16 | 128 (≈ 332 µM)
28 | O=c1c2cc(Br)ccc2nc(/C=C/c2ccc([N+](=O)[O-])cc2)n1-c1cccc(O)c1 | ≥ 16 | ≥ 16 | ≥ 16 | ≥ 16 | ≥ 8 | ≥ 16 | 
29 | O=C(O)c1cccc(-n2c(/C=C/c3ccc(F)cc3)nc3ccncc3c2=O)c1 | ≥ 16 | ≥ 16 | ≥ 16 | ≥ 16 | ≥ 8 | ≥ 16 | 
30 | O=c1c2ccccc2nc(/C=C/c2ccc(O)cc2)n1-c1cccc(O)c1 | ≥ 16 | ≥ 16 | ≥ 16 | ≥ 16 | ≥ 8 | ≥ 16 | > 128
31 | O=c1c2ccccc2nc(/C=C/c2ccc(C(F)(F)F)cc2)n1-c1cccc(O)c1 | ≥ 16 | ≥ 16 | ≥ 16 | ≥ 16 | ≥ 8 | ≥ 16 | 128 (≈ 313 µM)
32 | CC(=O)OCc1cccc(-n2c(/C=C/c3ccc(C#N)cc3)nc3ccccc3c2=O)c1 | ≥ 16 | ≥ 16 | ≥ 16 | ≥ 16 | ≥ 8 | ≥ 16 | 
33 | O=c1c2ccccc2nc(/C=C/c2cccc(F)c2)n1-c1cccc(O)c1 | ≥ 16 | ≥ 16 | ≥ 16 | ≥ 16 | ≥ 8 | ≥ 16 | 
34 | Nc1cccc(-n2c(/C=C/c3ccc(F)cc3)nc3ccccc3c2=O)c1 | ≥ 16 | ≥ 16 | ≥ 16 | ≥ 16 | ≥ 8 | ≥ 16 | 
35 | O=c1c2cnccc2nc(/C=C/c2ccc(Cl)cc2)n1-c1cccc(O)c1 | ≥ 16 | ≥ 16 | ≥ 16 | ≥ 16 | ≥ 8 | ≥ 16 | 
36 | NC(=O)c1cccc(-n2c(/C=C/c3ccc(F)cc3)nc3ccncc3c2=O)c1 | ≥ 16 | ≥ 16 | ≥ 16 | ≥ 16 | ≥ 8 | ≥ 16 | 
37 | CC(C)c1ccc(/C=C/c2nc3ccccc3c(=O)n2-c2cccc(O)c2)cc1 | ≥ 16 | ≥ 16 | ≥ 16 | ≥ 16 | ≥ 8 | ≥ 16 | 
38 | N#Cc1ccc(/C=C/c2nc3ccccc3c(=O)n2-c2cccc(F)c2)cc1 | ≥ 16 | ≥ 16 | ≥ 16 | ≥ 16 | ≥ 8 | ≥ 16 | 
39 | N#Cc1ccc(/C=C/c2nc3ccccc3c(=O)n2-c2cc[nH]n2)cc1 | ≥ 16 | ≥ 16 | ≥ 16 | ≥ 16 | ≥ 8 | ≥ 16 | 
40 | O=C(O)c1cccc(-n2c(/C=C/c3ccc(Cl)cc3)nc3ccncc3c2=O)c1 | ≥ 16 | ≥ 16 | ≥ 16 | ≥ 16 | ≥ 8 | ≥ 16 | 
41 | O=c1c2ccccc2nc(/C=C/c2ccc([N+](=O)[O-])cc2)n1-c1ccccc1O | ≥ 16 | ≥ 16 | ≥ 16 | ≥ 16 | ≥ 8 | ≥ 16 | 
